Published values from different studies.
Compare with care: the assays were run in different laboratories.
Target: Protein kinase C epsilon type (PRKCE, Homo sapiens, UniProt Q02156)
Residues used in one study (Q02156 1-737): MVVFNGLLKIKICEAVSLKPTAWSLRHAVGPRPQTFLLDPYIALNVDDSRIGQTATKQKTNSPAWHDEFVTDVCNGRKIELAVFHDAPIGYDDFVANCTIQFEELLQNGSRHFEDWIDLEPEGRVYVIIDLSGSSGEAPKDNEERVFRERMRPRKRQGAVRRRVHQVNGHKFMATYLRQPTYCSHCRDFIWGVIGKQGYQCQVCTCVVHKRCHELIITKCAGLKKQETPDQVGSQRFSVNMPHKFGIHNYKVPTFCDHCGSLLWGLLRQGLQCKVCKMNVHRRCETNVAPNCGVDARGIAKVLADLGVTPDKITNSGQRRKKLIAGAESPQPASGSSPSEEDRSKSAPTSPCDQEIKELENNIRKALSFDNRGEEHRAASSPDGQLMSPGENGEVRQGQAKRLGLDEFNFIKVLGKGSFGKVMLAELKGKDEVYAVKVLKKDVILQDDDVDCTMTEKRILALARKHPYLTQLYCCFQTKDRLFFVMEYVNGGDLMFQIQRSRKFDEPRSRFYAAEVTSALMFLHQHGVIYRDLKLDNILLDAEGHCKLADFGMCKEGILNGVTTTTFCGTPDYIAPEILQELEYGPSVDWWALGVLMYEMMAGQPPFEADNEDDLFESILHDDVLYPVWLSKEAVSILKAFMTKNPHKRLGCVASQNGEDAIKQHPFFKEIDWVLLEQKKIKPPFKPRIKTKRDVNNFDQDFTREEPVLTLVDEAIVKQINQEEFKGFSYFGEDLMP

Structure (SMILES) | assay | conditions | quantity | value
CNCc1ccccc1-c1csc([C@H](C)Nc2nc(C)nc3cc(OC)c(OC)cc23)c1 | cell-free assay, competition with immobilised ligand | 1 µM | remaining binding | 78%
Cn1cncc1C1=CN(c2ncnc3[nH]cnc23)CCS1 | enzyme activity, inhibitor, radiometric | 50 nM | inhibition | 25.8%
Nc1nc(Nc2ccc(S(N)(=O)=O)cc2)nn1C(=O)c1c(F)cccc1F | cell-free assay | 0.5 µM | remaining signal | 97.2%
O=C(Nc1cccnn1)N1CCC(=Cc2cccc(Oc3ccc(C(F)(F)F)cn3)c2)CC1 | cell-free assay, competition with immobilised ligand | 1 µM | remaining binding | 82%
N#CCCc1ccc2c(c1)-c1[nH]c3ccc([N+](=O)[O-])cc3c1CC(=O)N2 | cell-free assay | 0.5 µM | remaining signal | 95.4%
CCOC(=O)c1cc2cc(-c3cc(C(=O)NCc4ccc(C(=O)O)cc4)nn3C)ccc2[nH]1 | cell-free assay, competition with immobilised ligand | 0.1 µM | remaining binding | 90%
Cc1ccc(Nc2nccc(N(C)c3ccc4c(C)n(C)nc4c3)n2)cc1S(N)(=O)=O | enzyme activity, inhibitor | 10 µM | inhibition | 12%
CN1CC(Oc2cnc(C#N)cc2-c2ccn3nc(NC(=O)C4CC4)cc3c2)C1 | enzyme activity, inhibitor | 1 µM | inhibition | 6%
CC(C)(C)c1nc2c(s1)c1nc(N)ncc1c1ccc(NS(=O)(=O)c3c(F)cccc3F)c(F)c12 | enzyme activity, inhibitor, radiometric | 1 µM | remaining activity | 133%
COc1cc2ncnc(Nc3ccc(Oc4ccccc4)c(C)c3C)c2cc1OC | enzyme activity, inhibitor | 1 µM | inhibition | -5%
CCCOc1ccc(OC)c(F)c1C(=O)c1ccc(C(=O)N[C@@H]2CNC[C@H]2NC(=O)c2ccc3[nH]ncc3c2)cc1 | enzyme activity, inhibitor | 10 µM | remaining activity | 67%
CN([C@@H]1CCc2c(CC(=O)O)c3cc(S(C)(=O)=O)ccc3n2C1)S(=O)(=O)c1ccc(F)cc1 | cell-free assay, competition with immobilised ligand | 1 µM | remaining binding | 87%
Cc1cc(NC(=O)c2cccc3cc(-c4cccc5[nH]nc(N)c45)ccc23)ccc1F | enzyme activity, inhibitor | 0.1 µM | activity vs control | 84%
Cc1ccc(NC(=O)c2ccc(C)c(C(F)(F)F)c2)cc1C#Cc1nn(C2CCC(O)CC2)c2ncnc(N)c12 (centres unmarked) | cell-free assay | 10 µM | remaining signal | 117%
O=C(Nc1cnn(-c2csc(C(=O)NC3COC3)c2)c1)Nc1c(F)cccc1Cl | enzyme activity, inhibitor | 5 µM | remaining activity | 94.2%
CNC(=O)Nc1ccc2c(c1)CC[C@@]21OC(=O)N(CC(=O)N(Cc2ccc(F)cc2)[C@@H](C)C(F)(F)F)C1=O | cell-free assay, competition with immobilised ligand | 1 µM | remaining binding | 22%
CC(C)(O)[C@H]1CC[C@H](Nc2ccc3ncc(-c4cccc(C(F)(F)F)c4)n3n2)CC1 | enzyme activity, inhibitor | 1 µM | remaining activity | 60.1%
